Results as given in ChEMBL document CHEMBL3244142, “Antifungal properties of 2-bromo-3-fluorosuccinic acid esters and related compounds” (1977).
In brackets after ≈: the same amount, converted by molar mass. Activity calls are given as the source filed them. The calls are words filed in the database; no cut-off is given here.

Key:
[1] = system: Candida albicans; assay: Antifungal activity against Candida albicans ATCC 10231 at <100 ug/ml at pH 5.6 after 20 h in presence of 10% beef serum
[2] = system: Aspergillus niger; assay: Antifungal activity against Aspergillus niger ATCC 1004 at <100 ug/ml at pH 7 after 5 days in presence of 10% beef serum; format: functional, organism-based
Summary of the method: (§1)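 Agar-dilution MIC in Sabouraud dextrose agar at pH 5.6 or 7.0, with or without 10% beef serum. Plates were incubated at 28 °C for 5 days. MIC is the lowest concentration (µg/mL) giving 100% inhibition. Steps were 1 µg/mL up to 10, 2 µg/mL from 10–20, and 10 µg/mL from 20–100; 100 µg/mL was the top level, and no inhibition there is scored as >100.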

[3] = system: Mucor mucedo; assay: Antifungal activity against Mucor mucedo ATCC 7941 at <100 ug/ml at pH 7 after 20 h in presence of 10% beef serum
[4] = system: Candida albicans; assay: Antifungal activity against Candida albicans ATCC 10231 at <100 ug/ml at pH 5.6 after 20 h in absence of 10% beef serum
[5] = system: Aspergillus niger; assay: Antifungal activity against Aspergillus niger ATCC 1004 at <100 ug/ml at pH 5.6 after 5 days in presence of 10% beef serum; format: functional, organism-based
Summary of the method: as §1

[6] = system: Mucor mucedo; assay: Antifungal activity against Mucor mucedo ATCC 7941 at pH 7 after 20 h in absence of 10% beef serum; conditions: ATCC 7941, 20 h
[7] = system: Aspergillus niger; assay: Antifungal activity against Aspergillus niger ATCC 1004 at <100 ug/ml at pH 7 after 5 days in absence of 10% beef serum; format: functional, organism-based
Summary of the method: as §1

[8] = system: Aspergillus niger; assay: Antifungal activity against Aspergillus niger ATCC 1004 at <100 ug/ml at pH 5.6 after 5 days in absence of 10% beef serum; format: functional, organism-based
Summary of the method: as §1

[9] = system: Trichophyton mentagrophytes; assay: Antifungal activity against Trichophyton mentagrophytes ATCC 9129 at pH 5.6 after 5 days in absence of 10% beef serum; format: functional; conditions: Trichophyton mentagrophytes, ATCC 9129, 120 h; read-out: MIC
Summary of the method: as §1

[10] = system: Candida albicans; assay: Antifungal activity against Candida albicans ATCC 10231 at <100 ug/ml at pH 7 after 20 h in presence of 10% beef serum
[11] = system: Trichophyton mentagrophytes; assay: Antifungal activity against Trichophyton mentagrophytes ATCC 9129 at <100 ug/ml at pH 5.6 after 5 days in presence of 10% beef serum; format: functional, organism-based
Summary of the method: as §1

[12] = system: Candida albicans; assay: Antifungal activity against Candida albicans ATCC 10231 at <100 ug/ml at pH 7 after 20 h in absence of 10% beef serum
[13] = system: Mucor mucedo; assay: Antifungal activity against Mucor mucedo ATCC 7941 at pH 5.6 after 20 h in absence of 10% beef serum; conditions: ATCC 7941, 20 h
[14] = system: Mucor mucedo; assay: Antifungal activity against Mucor mucedo ATCC 7941 at pH 5.6 after 20 h in presence of 10% beef serum; conditions: ATCC 7941, 20 h
[15] = system: Trichophyton mentagrophytes; assay: Antifungal activity against Trichophyton mentagrophytes ATCC 9129 at <100 ug/ml at pH 7 after 5 days in presence of 10% beef serum; format: functional, organism-based
Summary of the method: as §1

[16] = system: Trichophyton mentagrophytes; assay: Antifungal activity against Trichophyton mentagrophytes ATCC 9129 at <100 ug/ml at pH 7 after 5 days in absence of 10% beef serum; format: functional, organism-based
Summary of the method: as §1

[17] = system: Trichophyton mentagrophytes; assay: Antifungal activity against Trichophyton mentagrophytes ATCC 9129 at pH 7 after 5 days in presence of 10% beef serum; format: functional; conditions: Trichophyton mentagrophytes, ATCC 9129, 120 h; read-out: MIC
Summary of the method: as §1

[18] = system: Aspergillus niger; assay: Antifungal activity against Aspergillus niger ATCC 1004 at pH 5.6 after 5 days in presence of 10% beef serum; format: functional; conditions: Aspergillus niger, ATCC 1004, 120 h; read-out: MIC
Summary of the method: as §1

[19] = system: Trichophyton mentagrophytes; assay: Antifungal activity against Trichophyton mentagrophytes ATCC 9129 at pH 7 after 5 days in absence of 10% beef serum; format: functional; conditions: Trichophyton mentagrophytes, ATCC 9129, 120 h; read-out: MIC
Summary of the method: as §1

[20] = system: Candida albicans; assay: Antifungal activity against Candida albicans ATCC 10231 at pH 5.6 after 20 h in absence of 10% beef serum; conditions: ATCC 10231, 20 h
[21] = system: Mucor mucedo; assay: Antifungal activity against Mucor mucedo ATCC 7941 at pH 7 after 20 h in presence of 10% beef serum; conditions: ATCC 7941, 20 h
[22] = system: Candida albicans; assay: Antifungal activity against Candida albicans ATCC 10231 at pH 7 after 20 h in absence of 10% beef serum; conditions: ATCC 10231, 20 h
[23] = system: Aspergillus niger; assay: Antifungal activity against Aspergillus niger ATCC 1004 at pH 7 after 5 days in absence of 10% beef serum; format: functional; conditions: Aspergillus niger, ATCC 1004, 120 h; read-out: MIC
Summary of the method: as §1

[24] = system: Aspergillus niger; assay: Antifungal activity against Aspergillus niger ATCC 1004 at pH 5.6 after 5 days in absence of 10% beef serum; format: functional; conditions: Aspergillus niger, ATCC 1004, 120 h; read-out: MIC
Summary of the method: as §1

[25] = system: Aspergillus niger; assay: Antifungal activity against Aspergillus niger ATCC 1004 at pH 7 after 5 days in presence of 10% beef serum; format: functional; conditions: Aspergillus niger, ATCC 1004, 120 h; read-out: MIC
Summary of the method: as §1

[26] = system: Candida albicans; assay: Antifungal activity against Candida albicans ATCC 10231 at pH 7 after 20 h in presence of 10% beef serum; conditions: ATCC 10231, 20 h
[27] = system: Trichophyton mentagrophytes; assay: Antifungal activity against Trichophyton mentagrophytes ATCC 9129 at pH 5.6 after 5 days in presence of 10% beef serum; format: functional; conditions: Trichophyton mentagrophytes, ATCC 9129, 120 h; read-out: MIC
Summary of the method: as §1

[28] = system: Candida albicans; assay: Antifungal activity against Candida albicans ATCC 10231 at pH 5.6 after 20 h in presence of 10% beef serum; conditions: ATCC 10231, 20 h
[29] = system: Mucor mucedo; assay: Antifungal activity against Mucor mucedo ATCC 7941 at <100 ug/ml at pH 5.6 after 20 h in presence of 10% beef serum
[30] = system: Mucor mucedo; assay: Antifungal activity against Mucor mucedo ATCC 7941 at <100 ug/ml at pH 5.6 after 20 h in absence of 10% beef serum
[31] = system: Mucor mucedo; assay: Antifungal activity against Mucor mucedo ATCC 7941 at <100 ug/ml at pH 7 after 20 h in absence of 10% beef serum

Row | Structure (SMILES) | MIC [6] [µg/mL] | MIC [9] [µg/mL] | MIC [13] [µg/mL] | MIC [14] [µg/mL] | MIC [17] [µg/mL] | MIC [18] [µg/mL] | MIC [19] [µg/mL] | MIC [20] [µg/mL] | MIC [21] [µg/mL] | MIC [22] [µg/mL] | MIC [23] [µg/mL] | MIC [24] [µg/mL] | MIC [25] [µg/mL] | MIC [26] [µg/mL] | MIC [27] [µg/mL] | MIC [28] [µg/mL] | other results
1 | COC(=O)C#CC(=O)OC | 70 (≈ 493 µM) | 40 (≈ 281 µM) | 8 (≈ 56.3 µM) | 30 |  |  |  |  |  |  |  |  |  |  |  |  | inhibition [1]: inactive; inhibition [2]: inactive; inhibition [3]: inactive; inhibition [4]: inactive; inhibition [5]: inactive; inhibition [7]: inactive; inhibition [8]: inactive; inhibition [10]: inactive; inhibition [11]: inactive; inhibition [12]: inactive; inhibition [15]: inactive; inhibition [16]: inactive
2 | COC(=O)/C=C(\Br)C(=O)OC | 5 (≈ 22.4 µM) | < 1 | 3 (≈ 13.5 µM) | 4 | 9 | 16 | 3 (≈ 13.5 µM) | 12 (≈ 53.8 µM) | 14 | 18 (≈ 80.7 µM) | 18 (≈ 80.7 µM) | 14 (≈ 62.8 µM) | 20 | 20 | 3 | 14 | 
3 | CCOC(=O)[C@H](F)[C@@H](Br)C(=O)OCC (relative stereo) | 4 (≈ 14.8 µM) | < 1 | 2 (≈ 7.38 µM) | 6 | 5 | 20 | 2 (≈ 7.38 µM) | 4 (≈ 14.8 µM) | 9 | 7 (≈ 25.8 µM) | 20 (≈ 73.8 µM) | 18 (≈ 66.4 µM) | 30 | 14 | 2 | 5 | 
4 | C[C@@H]1[C@H](O)[C@@H](C)/C=C/C=C/C=C/C=C/C=C/C=C/C=C/[C@H](O[C@@H]2O[C@H](C)[C@@H](O)[C@H](N)[C@@H]2O)C[C@@H]2O[C@](O)(C[C@@H](O)C[C@@H](O)[C@H](O)CC[C@@H](O)C[C@@H](O)CC(=O)O[C@H]1C)C[C@H](O)[C@H]2C(=O)O [AMPHOTERICIN B] | < 1 | < 1 | < 1 | < 1 | < 1 | < 1 | < 1 | < 1 | < 1 | < 1 | < 1 | < 1 | < 1 | < 1 | < 1 | < 1 | 
5 | CCCOC(=O)[C@@H](F)[C@@H](Br)C(=O)OCCC (relative stereo) | 3 (≈ 10 µM) | < 1 | < 1 | 14 | 14 | 18 | 2 (≈ 6.69 µM) | 3 (≈ 10 µM) | 14 | 4 (≈ 13.4 µM) | 40 (≈ 134 µM) | 18 (≈ 60.2 µM) | 60 | 14 | 5 | 5 | 
6 | CCOC(=O)[C@@H](F)[C@@H](Br)C(=O)OCC (relative stereo) | 6 (≈ 22.1 µM) | 2 (≈ 7.38 µM) | 4 (≈ 14.8 µM) | 5 | 6 | 12 | 3 (≈ 11.1 µM) | 4 (≈ 14.8 µM) | 7 | 12 (≈ 44.3 µM) | 30 (≈ 111 µM) | 12 (≈ 44.3 µM) | 40 | 16 | 5 | 6 | 
7 | CCCCCOC(=O)[C@@H](F)[C@@H](Br)C(=O)OCCCCC (relative stereo) |  | 3 (≈ 8.44 µM) |  |  |  |  | 14 (≈ 39.4 µM) |  |  |  |  |  |  |  |  |  | inhibition [1]: inactive; inhibition [2]: inactive; inhibition [3]: inactive; inhibition [4]: inactive; inhibition [5]: inactive; inhibition [7]: inactive; inhibition [8]: inactive; inhibition [10]: inactive; inhibition [11]: inactive; inhibition [29]: inactive; inhibition [30]: inactive; inhibition [31]: inactive; inhibition [12]: inactive; inhibition [15]: inactive
8 | CC1/C=C/C=C/C=C/C=C/C=C/C=C/C=C/C(OC2O[C@H](C)[C@@H](O)[C@H](N)[C@@H]2O)CC(O)C(C(=O)O)C(O)CC(=O)CC(O)CC(O)CC(O)CC(=O)CCCC(=O)CC(=O)OC1C(C)CC(C)C(O)CC(=O)c1ccc(N)cc1 (stereo partly drawn) | < 1 | < 1 | < 1 | < 1 | 9 | 5 | 3 (≈ 2.7 µM) | < 1 | 2 | < 1 | 8 (≈ 7.21 µM) | 2 (≈ 1.8 µM) | 10 | 2 | < 1 | < 1 | 
